Screening results deposited in PubChem BioAssay by The Scripps Research Institute Molecular Screening Center.
V1R ag counter: counter-screen for oxytocin receptor agonists: human V1a receptor agonists. CHO-V1R cells, Fluo-8 calcium fluorescence, agonist mode; 0% DMSO, 100% 3 nM vasopressin. activation, % at 3 µM. hit rate 0.25% among 320,000. AID 2797;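 active means activation above the mean activation of all tested compounds plus 3 SD, per screening run, cut at about 20% in these data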;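 further: signal is peak over basal fluorescence ratio across a 100 second FLIPR read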
Target sequence (P37288 whole entry, looked up): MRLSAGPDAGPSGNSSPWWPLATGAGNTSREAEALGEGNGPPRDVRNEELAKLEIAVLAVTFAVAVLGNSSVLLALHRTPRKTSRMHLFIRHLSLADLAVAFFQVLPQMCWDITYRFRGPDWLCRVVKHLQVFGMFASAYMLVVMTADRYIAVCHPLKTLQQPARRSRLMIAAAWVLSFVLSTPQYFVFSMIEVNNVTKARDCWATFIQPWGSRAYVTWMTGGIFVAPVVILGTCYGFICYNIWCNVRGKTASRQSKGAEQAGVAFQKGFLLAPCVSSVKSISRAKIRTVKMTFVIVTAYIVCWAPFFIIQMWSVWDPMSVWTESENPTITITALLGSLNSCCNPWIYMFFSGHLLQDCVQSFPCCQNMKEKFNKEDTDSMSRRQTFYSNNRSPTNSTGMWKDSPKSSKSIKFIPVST
OXTR potentiator: human OXTR potentiation; CHO-OTR cells, Fluo-8 calcium fluorescence, potentiator mode; 0% = oxytocin EC15, 100% = EC100; activation, % at 3 µM; hit rate 0.061% among 320,000; P30559;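 active means activation above that plate's cutoff, the mean activation of tested compounds plus 3 SD, cut at about 6.6% in these data, passing the limit was not always enough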
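Material: CHO-OTR cells, human receptor; compound dosing: single dose, 3.0 µM nominal final compound concentration; schedule: 6 min compound pre-incubation at room temperature, 100 s kinetic read; measured by: kinetic Fluo-8 calcium fluorescence; read-out basis: % activation vs EC15 and EC100 oxytocin; controls: EC15 oxytocin alone as 0%, 75 nM oxytocin as 100%; replicates: singlicate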
TAAR1 ag: agonists of human TAAR1 | CHO RD-HGA16 TAAR1, Fluo-8 calcium fluorescence; vehicle wells 0%, saturating PEA agonist 100% | activation, % at 3 µM | hit rate 0.99% among 360,000;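 active means activation above the mean activation of all test compounds in the run plus 3 SD, cut at about 38% in these data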
Target sequence (Q96RJ0 whole entry, looked up): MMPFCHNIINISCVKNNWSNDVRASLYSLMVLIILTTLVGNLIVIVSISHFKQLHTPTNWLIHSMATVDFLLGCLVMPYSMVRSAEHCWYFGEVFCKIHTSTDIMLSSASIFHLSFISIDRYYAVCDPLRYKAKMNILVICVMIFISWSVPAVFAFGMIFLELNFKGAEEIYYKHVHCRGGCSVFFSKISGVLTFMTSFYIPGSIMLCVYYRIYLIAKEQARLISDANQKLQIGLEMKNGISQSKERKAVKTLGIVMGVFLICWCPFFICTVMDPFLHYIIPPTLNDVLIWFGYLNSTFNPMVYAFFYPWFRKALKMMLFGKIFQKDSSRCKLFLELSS
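Assay system – CHO-derived RD-HGA16 cells with stable Gα16 and human TAAR1 · Compound dosing – one-point dosing at 3 µM (nominal) · Incubation – 17-24 h seeding, 75 min 37 °C dye, 30 min RT · Measured by – kinetic Fluo-8 calcium fluorescence · Control set – DMSO vehicle as 0%, PEA at EC100 as 100% · Repeats – single well for each compound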
OXTR ag: human OXTR agonism; hit rate 0.32% among 320,000; AID 2435; activation, % at 3 µM; CHO-OTR cells, Fluo-8 calcium fluorescence; normalized: DMSO 0%, oxytocin 100%; P30559;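 active means activation above the mean of all tested compounds plus 3 SD, cutoff set per screening run, cut at about 20% in these data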;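 further: peak over basal fluorescence ratio from a 100 s FLIPR kinetic read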
TAAR1 antag: antagonists of human TAAR1; CHO RD-HGA16 TAAR1, Fluo-8 calcium fluorescence, antagonist; inhibition, % at 3 µM; hit rate 1.5% among 360,000; AID 624466;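 active means inhibition above a per-plate cutoff, the mean inhibition of test compounds on that plate plus 3 SD, cut at about 49% in these data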
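Material: CHO RD-HGA16 cells bearing hTAAR1; compound dosing: one-point dosing, 3 µM nominal final; schedule: dye loading 75 min at 37 °C, then 30 min room temperature; measured by: calcium fluorescence with Fluo-8; control set: vehicle and agonist controls; replication: n of 1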
Of the large screens only hits and unclear results are named; the others gave an inactive call. Rows were chosen to be rich in hits. Some 2.3% of all compounds tested hit in one or more screens of this group.

COC(=O)c1c(NS(=O)(=O)c2ccc3ccccc3c2)sc2c1CCCC2	none
COc1ccc(CCNC(=O)CSCC(=O)Nc2cc(S(C)(=O)=O)ccc2Cl)cc1	none
c1ccc(COc2ccc(-c3cc4nc(NCCCn5ccnc5)ccn4n3)cc2)cc1	TAAR1 antag 53 (no result: V1R ag counter, OXTR potentiator, OXTR ag)
O=C(COc1ccccc1)Nc1cccc(-c2nc3ccccc3[nH]2)c1	TAAR1 antag 49
COc1ccc(-c2cc3nc(-c4ccccc4)cc(N4CCCC(O)C4)n3n2)cc1 (stereo not drawn)	none
Nc1nc(Nc2ccccc2F)sc1C(=O)c1ccccc1	TAAR1 ag 48
Cc1ccc(NC(=O)COC(=O)C2(c3ccc(Cl)cc3)CCCC2)cc1	TAAR1 antag 58
O=C(NCCc1ccccc1)C1CCCN(S(=O)(=O)c2cccnc2)C1 (stereo not drawn)	TAAR1 ag 40
COc1ccc(OC)c(S(=O)(=O)N2CCC(C(=O)Nc3ccc(C)c(C)c3)CC2)c1	TAAR1 antag 61
Cc1cccc(N2C(=O)c3cccc4c(N(C)CCO)ccc(c34)C2=O)c1	V1R ag counter 38, OXTR ag 53 (no result: TAAR1 ag, TAAR1 antag)
Cc1ccc2nc(SCC(=O)c3ccc(O)cc3O)[nH]c2c1	TAAR1 ag 40.9
Cc1ccc(CN2C(=O)N/C(=C\c3ccc(N4CCOCC4)cc3)C2=O)cc1	none
COc1cc(C#Cc2c(-c3cncn3C)n(C)c3ccc(-c4ccc(CN5CCOCC5)cc4)cc23)cc(OC)c1	TAAR1 antag 56
Nc1c(C(=O)NCC2CCCO2)c2nc3ccccc3nc2n1-c1ccccc1 (stereo not drawn)	TAAR1 antag 50
O=C(Nc1nc(OCC(F)(F)F)cnc1/C=C\c1ccccc1)c1ccsc1	TAAR1 antag 56.7 (no result: V1R ag counter, OXTR potentiator, OXTR ag)
COc1ccc(N(C)C(=O)c2oc(=O)c3ccccc3c2-c2ccc(C)cc2)c(OC)c1	none
Cc1cccc(N(CC(=O)NCc2ccc3c(c2)OCO3)C(=O)CCC(=O)Nc2ccccn2)c1C	TAAR1 antag 52.4 (no result: V1R ag counter, OXTR potentiator, OXTR ag)
Cc1ccccc1CNC(=O)/C=C\C(=O)O	none
COc1cccc(OC)c1C(=O)Nc1cccc(S(=O)(=O)Nc2ccccc2Cl)c1	none
CC(C)c1ccc(NC(=O)Cc2ccc(NC3=NC4CS(=O)(=O)CC4S3)cc2)cc1 (stereo not drawn)	none
CC(C)(C)OC(=O)NCCCCCNC(=O)c1nc[nH]c1C(=O)NCCCCCNC(=O)OC(C)(C)C	TAAR1 antag 69
Cc1ccccc1OCC(O)CN (stereo not drawn)	TAAR1 ag 38
Cc1ccc2nc(NC(=O)CS(=O)(=O)Cc3ccccc3)sc2c1	none
OC1CCC(Nc2ccn3nc(-c4cccc(OCc5ccccc5)c4)cc3n2)CC1 (stereo not drawn)	TAAR1 antag 53 (no result: V1R ag counter, OXTR potentiator, OXTR ag)
COc1ccc(C(=O)Nc2cc(-c3ccc(C)cc3)no2)cc1	none (no result: V1R ag counter, OXTR potentiator, OXTR ag)
CC(=O)NC(c1ccc(F)c(F)c1)c1nc(-c2cnc3ccccc3c2)cs1 (stereo not drawn)	none (no result: V1R ag counter, OXTR potentiator, OXTR ag)
CCOc1cccc2sc(N(CCCN(C)C)C(=O)c3ccc(S(=O)(=O)N(CC)Cc4ccccc4)cc3)nc12	TAAR1 antag 55.0
O=C(CSCc1ccc(Cl)cc1)N/N=C/c1ccc(OCC(=O)Nc2ccccc2)cc1	TAAR1 antag 57.1
Cc1cccc(N2CCN(C(=O)C3CCN(c4nnc(-n5cccc5)s4)CC3)CC2C)c1 (stereo not drawn)	TAAR1 antag 49.0
CCc1nc2ccc(C(=O)NCc3ccccc3OC)cn2c1N(C)Cc1ccc(OC)cc1	TAAR1 antag 51 (no result: V1R ag counter, OXTR potentiator, OXTR ag)
COc1ccccc1N1CCN(C(=O)C2CCN(S(=O)(=O)c3ccc4c(c3)CC(C)N4C(=O)C3CC3)CC2)CC1 (stereo not drawn)	TAAR1 antag 56.9
Cc1ccc(S(=O)(=O)Nc2c(C)nn(C)c2C)c(C)c1	none
O=C(N/N=C/c1ccncc1)c1cccc(NC(=O)c2ccccc2Cl)c1	TAAR1 antag 50
CCN1CCN(C(c2cccnc2)c2c(NC(=O)c3ccco3)sc(C)c2C)CC1 (stereo not drawn)	none
O=C(CSc1nnc(CN2CCCC2)n1-c1ccccc1)c1ccc2c(c1)OCO2	none
CC(C)CN(Cc1cc(=O)oc2cc(-c3ccccc3)c(O)cc12)CC(C)C	none
CCCOc1ccccc1OCC(=O)N1CCN(S(=O)(=O)c2ccc(Cl)cc2)CC1	none
CC(C)Cn1c(N)c(/C=N/NC(=O)c2ccc(Cl)cc2)c(=O)n(C)c1=O	none
Clc1ccc(-c2csc(-c3cccnc3)n2)s1	none
CCCCc1ccc(NC(=S)NCCc2ccc(F)cc2)cc1	none
C[C@H](O)[C@@H]1CN2CCc3c([nH]c4ccccc34)[C@@H]2C[C@@H]1N(C)C(=S)NCCc1ccccc1	TAAR1 ag 78, TAAR1 antag 66 (no result: V1R ag counter, OXTR potentiator, OXTR ag)
C[C@H]1CCCCO[C@H](CN(C)S(=O)(=O)c2cn(C)cn2)[C@@H](C)CN([C@@H](C)CO)C(=O)c2cc(NS(=O)(=O)c3ccccc3)ccc2O1	none (no result: V1R ag counter, OXTR potentiator, OXTR ag)
C=CC[C@H](CC(=O)NCCO)C(=O)N[C@H](COC(=O)[C@@H](CC=C)CC(=O)OC(C)(C)C)Cc1c[nH]c2ccccc12	none
CCCN1CCC(NC(=O)C2CCCCC2C(=O)O)CC1 (stereo not drawn)	none
CCCC1(c2ccccc2)NC(=O)N(CC(=O)N(C)Cc2c(F)cccc2Cl)C1=O (stereo not drawn)	none
CCN(CC)c1ccc(/C=C(/C#N)c2nc3ccc(C)cc3[nH]2)c(OC(C)C)c1	V1R ag counter 49.8, TAAR1 ag 41.2, OXTR ag 69.0, TAAR1 antag 72.6
COc1ccc(C(C(O)C(=O)c2c[nH]c3ccccc23)N2CCN(c3ccc(OC)cc3)CC2)cc1 (stereo not drawn)	TAAR1 ag 38
COc1ccc(C(=O)Nc2ccnn2C2CCN(C(C)CSC)CC2)cc1 (stereo not drawn)	none
COC(=O)C1=C[C@@H](C(=O)OC)C2C3=C(C(=O)C24CCCCC4)[C@H](C)n2c(=O)n(-c4ccccc4)c(=O)n2[C@@H]3C1 (stereo partly drawn)	TAAR1 antag 51.9
CN(Cc1ccc(OC(F)F)cc1)C(=O)c1cccc(S(=O)(=O)N2CCN(c3ccccc3)CC2)c1	TAAR1 antag 75 (no result: V1R ag counter, OXTR potentiator, OXTR ag)
C=CC[C@@H](CC(=O)N(CCO)Cc1ccccc1)C(=O)N[C@H](COC(=O)[C@@H](CC=C)Cc1ccc(F)cc1)C(C)(C)C	none
CSCC(CO)NS(=O)(=O)c1ccc(C)cc1 (stereo not drawn)	none
